AC50 and activity change, negative = inhibition data for five compounds are collected here from PubChem BioAssay AID602268 (Broad Institute, 2012).

Several values for one entry are separate records, joined by “and”; a condition that tells them apart may be missing. Identical values can stand only once. Activity calls are given as the source filed them.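 How the source made its calls: active means compounds lowering reporter light with a fitted half-maximal dose no more than twice the top dose tested; inconclusive means flat curve at 30 to 70% inhibition, or poor fit; inactive means the rest.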

In assay [1] the test system is NIH3T3-HGL HSE-luciferase, MG132-induced, luminescence 8 h. The assay is described as follows: decrease of HSF-1-responsive luciferase luminescence – cell-based, NIH3T3, dry powder samples, dose response (AID 602268). An outline of the steps:
(§1)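 Test system: NIH3T3-HGL cells, HSE-controlled luciferase reporter. Input: 4,000 cells per well. Buffer or medium: Opti-MEM, 2.5% fetal bovine serum. Reagent: MG132 proteasome inhibitor stressor, 2.5 µM final. Incubation: cells 24 h, compound 30 min, then MG132 8 h. Detection: Steady-Glo luminescence of luciferase.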

Experiment in assay [2]: as above
To be noted: NIH3T3-HGL HSE-luciferase, MG132-induced, luminescence 8 h; at 26 µM (top of the series). An outline of the steps: as §1

`Oc1ccc(Br)cc1/C=N/Nc1ccccn1`: in assay [1], the concentration at half-maximal activity (AC50) (in general, the concentration at which the activity in the assay is half-maximal) was 1720 nM.

With `CC1=NNC(=O)/C1=C\c1cn(-c2ccccc2)nc1-c1ccc(Cl)cc1`, in assay [1], the AC50 was 1460 nM.

Take `CCc1ccc(NC(=O)C2C3CCC(O3)C2C(=O)O)cc1` (stereo not given): in assay [2], the activity change, negative = inhibition was 7.59% (inactive) and -9.7% (inactive).

As for `O=C1C=C(NCCN2CCOCC2)C(=O)c2cnccc21`, the AC50 in assay [1] was 2370 nM.

With `O=C(CCl)N1CCCC1c1ccc2c(c1)OCCO2` (stereo not given), the AC50 in assay [1] was 949 nM.
